In the library only some 5.8% were active in any assay of this set; here they are far more common.
KDM4C inh – KDM4C (human) demethylase inhibition. Q9H3R0. GST-KDM4C 2-372, H3K9me3 peptide, LANCE TR-FRET. 0.15% of 96,000 active. inhibition, % at 12.5 µM;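 active means mean replicate inhibition above about 25%, with at least 55% of replicates also reaching it, limit read from the data, passing the limit was not always enough; inconclusive means only one of those two conditions met; inactive means neither condition met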
Target sequence (Q9H3R0 2-372 limits assumed): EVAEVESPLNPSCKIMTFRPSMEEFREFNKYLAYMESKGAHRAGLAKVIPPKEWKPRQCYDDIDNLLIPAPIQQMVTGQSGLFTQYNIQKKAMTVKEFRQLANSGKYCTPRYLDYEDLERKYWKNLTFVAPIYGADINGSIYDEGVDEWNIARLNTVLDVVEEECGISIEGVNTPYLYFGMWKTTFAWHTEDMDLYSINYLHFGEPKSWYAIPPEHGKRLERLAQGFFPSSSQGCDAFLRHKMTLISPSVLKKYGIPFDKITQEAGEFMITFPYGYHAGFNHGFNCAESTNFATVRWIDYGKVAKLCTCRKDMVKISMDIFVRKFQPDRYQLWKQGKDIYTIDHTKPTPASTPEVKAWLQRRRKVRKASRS
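Material: GST-tagged GASC-1 (JMJD2C) catalytic fragment, aa 2-372 / Quantity: enzyme final amount 10 nM / Medium: HEPES buffer, pH 7.5, plus ascorbate / Doses: one test concentration per compound / Incubation: 30 min reaction, 60 min detection, RT / Measured by: LANCE TR-FRET / Read-out: inhibition from TR-FRET ratio decrease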
IDH1 mut inh – blocks human IDH1 R132H reductase activity; 0.18% of 70,000 active; diaphorase/resazurin fluorescence, 60 min; O75874; inhibition, % at 10 µM; in the data active means inhibition above about 34%; inconclusive means no clear call, values can overlap the other calls; inactive means below about 11%;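 further: 0% = DMSO and 100% = no enzyme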
Pf Dd2 inh – P. falciparum Dd2 growth inhibition | SYBR Green, 72 h; hits give low values | 2.3% of 94,000 active | activity change, % at 10 µM | AID 1159554; in the data active means activity change below about -80%; inconclusive means no clear call, values can overlap the other calls
T cruzi growth-1 – T. cruzi proliferation inhibition. 5.9% of 77,000 active. inhibition, % at 8.34 µM. T. cruzi beta-gal in NIH3T3, GalScreen luminescence, 90 h;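 active means mean inhibition above about 93%, with at least 55% of replicates each passing it, limit read from the data, passing the limit was not always enough; inconclusive means only one of those two conditions holds; inactive means neither condition holds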
T cruzi growth-2 – blocks T. cruzi growth in NIH3T3 host cells; 72% of 5,600 active; inhibition, % at 8.35 µM; AID 651739; shares compounds with T cruzi growth-1; T. cruzi beta-gal in NIH3T3, GalScreen luminescence, 90 h;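 active means mean replicate inhibition above about 95% and at least 55% of replicates individually reaching it, limit read from the data; inconclusive means only one of the two criteria is met; inactive means neither criterion is met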
T cruzi growth-3 – Trypanosoma cruzi proliferation inhibition; T. cruzi beta-gal in NIH3T3, GalScreen luminescence, 90 h; inhibition, % at 2.09 µM; shares compounds with T cruzi growth-1; AID 651740; 21% of 5,600 active;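 active means mean inhibition above about 95%, with at least 55% of replicates also reaching it, limit read from the data; inconclusive means meets just one of the two conditions; inactive means meets neither condition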;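 further: plate controls were neutral control median for no effect and positive control median for full effect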
NIH3T3 tox – cytotoxicity in mouse NIH/3T3 fibroblasts. shares compounds with T cruzi growth-1. NIH/3T3 viability, CellTiter-Glo ATP luminescence, 90 h. cytotoxicity (signal decrease), % at 8.35 µM. 14% of 5,600 active. AID 651742;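 active means mean signal decrease across replicates above about 35% based on untreated-well scatter, with enough replicates individually passing, limit read from the data; inconclusive means no rule stated though some were filed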;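 further: 0% = median of neutral control wells and 100% = median of positive control wells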
NIH3T3 tox 2 – cytotoxicity in mouse NIH/3T3 fibroblasts; 56% of 5,600 active; NIH/3T3 viability, CellTiter-Glo ATP luminescence, 90 h; shares compounds with T cruzi growth-1; inhibition, % at 24.9 µM;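 active means mean loss of cell viability signal at or above a set limit, and enough replicates individually reaching it; inconclusive means meets only the mean limit or only the replicate share; inactive means meets neither condition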;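 further: 0% = median of neutral control wells and 100% = median of positive control wells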
Starred values were filed as active, the others as inactive; ? = inconclusive; nt = no result shown.

SMILES	KDM4C inh	IDH1 mut inh	Pf Dd2 inh	T cruzi growth-1	T cruzi growth-2	T cruzi growth-3	NIH3T3 tox	NIH3T3 tox 2
CC(C)CC#Cc1ccc2c(c1)O[C@@H](CN(C)C(=O)Cc1ccncc1)[C@@H](C)CN([C@H](C)CO)S2(=O)=O	3	3	?	84	nt	nt	nt	nt
O=C(C[C@@H]1CC[C@@H]2[C@H](COC[C@H](O)CN2Cc2ccccc2)O1)N[C@@H]1CCN(Cc2ccccc2)C1	2	nt	-19	77	nt	nt	nt	nt
C[C@H](O)C#Cc1ccc([C@@H]2[C@@H](CO)N3CCCCN(C(=O)c4ccc5c(c4)OCO5)C[C@@H]23)cc1	11	nt	4	97*	105*	32	31	44*
O=C(Nc1ccccc1C(=O)O)c1cccc(S(=O)(=O)Nc2ccccc2F)c1	nt	-1	nt	nt	nt	nt	nt	nt
CCC(C)C(Nc1ncnc2c1oc1ccccc12)C(=O)O (stereo not given)	nt	0	nt	nt	nt	nt	nt	nt
CN(C)CC(=O)Nc1ccc2c(c1)[C@H]1C[C@@H](CC(=O)N3CCc4ccccc4C3)O[C@H](CO)[C@H]1O2	-2	0	14	105*	65	9	-9	-4
COc1ccc(S(=O)(=O)Nc2ccc3c(c2)CC(=O)N([C@@H](C)CO)C[C@@H](C)[C@H](CN(C)Cc2ccccc2)O3)cc1	-1	0	-26	113*	108*	89	16	23
C[C@H]1CCCCO[C@H](CN(C)Cc2ccc(C(F)(F)F)cc2)[C@@H](C)CN([C@@H](C)CO)C(=O)c2cc(NC(=O)NC3CCCCC3)ccc2O1	0	2	5	64	nt	nt	nt	nt
Cc1ccc(-c2nc3ncccc3o2)cc1NC(=O)COc1ccc(C2CCCCC2)cc1	nt	0	nt	nt	nt	nt	nt	nt
C[C@@H]1CN([C@H](C)CO)C(=O)c2ccccc2-c2ccccc2CO[C@@H]1CN(C)S(=O)(=O)c1ccc(C(F)(F)F)cc1	-2	nt	-4	83	nt	nt	nt	nt
COC(=O)c1c(NC(=O)COc2ccccc2C(C)C)sc2c1CCCC2	nt	0	nt	nt	nt	nt	nt	nt
CO[C@@H]1CN(C)C(=O)c2cc(NS(=O)(=O)c3ccccc3)ccc2OC[C@H](C)N(Cc2nccs2)C[C@@H]1C	-1	0	-22	111*	74	2	18	45*
NC(=O)C1CC(=O)N(c2ccc(OCC(=O)Nc3cc(Cl)cc(Cl)c3)cc2)C1 (stereo not given)	nt	0	nt	nt	nt	nt	nt	nt
C[C@@H]1CN([C@@H](C)CO)C(=O)c2cc(NS(=O)(=O)c3ccc(Cl)cc3)ccc2O[C@@H](C)CCCCO[C@@H]1CN(C)S(=O)(=O)c1ccccc1	1	1	-65	83	nt	nt	nt	nt
C[C@@H]1CCCCO[C@H](CN(C)C(=O)C2CCCCC2)[C@H](C)CN([C@@H](C)CO)C(=O)c2cc(NS(=O)(=O)c3ccc(Cl)cc3)ccc2O1	0	nt	-41	?	?	86	17	95*
CN(CC(N)=O)S(=O)(=O)c1ccc2ccccc2c1	nt	0	nt	nt	nt	nt	nt	nt
CCN(CC(=O)Nc1cc(Cl)ccc1OC)S(=O)(=O)c1ccc(C)cc1	nt	1	nt	nt	nt	nt	nt	nt
COCC#Cc1ccc2c(c1)O[C@H](CN(C)Cc1cncnc1)[C@@H](C)CN([C@@H](C)CO)S2(=O)=O	-3	-2	-7	-4	nt	nt	nt	nt
CC(C)CC#Cc1ccc2c(c1)O[C@@H](CN(C)Cc1ccc3c(c1)OCO3)[C@@H](C)CN([C@H](C)CO)S2(=O)=O	nt	-2	-36	93	nt	nt	nt	nt
CCn1ccc(CNC(=O)Nc2ccc(Cl)cc2Cl)n1	nt	0	nt	nt	nt	nt	nt	nt
O=C(NCC[C@@H]1CC[C@@H](NS(=O)(=O)c2cccc(Cl)c2)[C@@H](CO)O1)c1cnccn1	0	0	14	-31	nt	nt	nt	nt
O=C(NO)c1cccc(C(=O)N/N=C/c2cccc(O)c2)c1	nt	0	nt	nt	nt	nt	nt	nt
COc1ccc(S(=O)(=O)N(C)C[C@@H]2Oc3cc(C#CC4CC4)ccc3S(=O)(=O)N([C@H](C)CO)C[C@@H]2C)cc1	0	-2	-54	109*	104*	85	12	25*
Cn1c(SCC(=O)c2ccc(Cl)cc2Cl)nnc1-c1cccnc1	nt	1	nt	nt	nt	nt	nt	nt
CN1c2ccc(C3=CCCCC3)cc2[C@@H]2[C@@H](CCN2S(=O)(=O)c2ccccc2)[C@@H]1CO	0	nt	-17	105*	96*	106*	33	78*
SMILES	KDM4C inh	IDH1 mut inh	Pf Dd2 inh	T cruzi growth-1	T cruzi growth-2	T cruzi growth-3	NIH3T3 tox	NIH3T3 tox 2
CNC[C@@H]1Oc2ncc(C#CCC3CCCC3)cc2C(=O)N([C@H](C)CO)C[C@@H]1C	1	0	-35	57	nt	nt	nt	nt
C[C@H](CO)N1C[C@H](C)[C@@H](CN(C)C(=O)C2CCC2)Oc2ncc(/C=C/c3ccccc3)cc2C1=O	0	0	-64	59	nt	nt	nt	nt
C[C@H](CO)N1C[C@H](C)[C@@H](CN(C)C(=O)Nc2cccc3ccccc23)OCCCC[C@H](C)Oc2ccc(NS(=O)(=O)c3ccc(F)cc3)cc2C1=O	-2	nt	-75	105*	106*	?	-20	14
COc1cccc(-c2ccc([C@H]3[C@@H](C#N)N(C(=O)Cc4ccccc4)[C@@H]3CO)cc2)c1	-4	nt	-65	97*	110*	67	17	43*
COc1ccc2c(c1)c(CC(=O)OCc1ccccn1)c(C)n2C(=O)c1ccc(Cl)cc1	nt	1	nt	nt	nt	nt	nt	nt
C[C@H](CO)N1C[C@H](C)[C@@H](CN(C)C(=O)C2CCCCC2)Oc2cc(C3=CCCCC3)ccc2S1(=O)=O	-2	nt	-26	113*	110*	48	5	105*
C[C@@H]1CN([C@H](C)CO)S(=O)(=O)c2ccc(C#Cc3ccccn3)cc2O[C@H]1CN(C)Cc1cccc(F)c1	-11	1	-28	121*	103*	86	?	81*
COc1ccc(OC)c(NC(=O)CSc2nc(C)cc(C)n2)c1	nt	0	nt	nt	nt	nt	nt	nt
Oc1ccc(Br)cc1CNc1nc2ccccc2[nH]1	nt	-1	nt	nt	nt	nt	nt	nt
C[C@H]1CN([C@@H](C)CO)C(=O)Cc2cc(NS(=O)(=O)c3cn(C)cn3)ccc2O[C@H]1CN(C)Cc1ccc(Oc2ccccc2)cc1	0	-4	1	0	nt	nt	nt	nt
C/C=C/c1ccc([C@H]2[C@@H](CO)N3CCCCN(S(=O)(=O)c4cccc(C)c4)C[C@@H]23)cc1	-1	nt	-7	111*	112*	69	10	80*
